Experimental data: ChEMBL document CHEMBL4308883, “Development of hydroxamate-based histone deacetylase inhibitors containing 1,2,4-oxadiazole moiety core with antitumor activities” (Bioorg Med Chem Lett, 2019)
pIC50: −log10 of the molar value.

Tests used:
Histone deacetylase 1 [1] = molecular target: T1, Histone deacetylase 1 (Homo sapiens, UniProt Q13547); assay: Inhibition of HDAC1 (unknown origin) using Boc-Lys (Ac)-AMC as substrate measured after 60 mins by […]
Histone deacetylase 1 [2] = molecular target: T1, Histone deacetylase 1; assay: Potency index, ratio of SAHA IC50 to test compound IC50 for HDAC1 (unknown origin)
HCCLM3 = assay: Antiproliferative activity against human HCCLM3 cells after 48 hrs by MTT assay; format: functional, cell-based; settings: HCCLM3, 48 h
HepG2 [3] = assay: Antiproliferative activity against human HepG2 cells after 48 hrs by MTT assay; format: functional, cell-based; settings: HepG2, 48 h
Histone deacetylase 1 [4] = molecular target: T1, Histone deacetylase 1; assay: Inhibition of HDAC1 in human HepG2 cells assessed as increase in acetylated histone H3 levels by Western blot analysis; format: cell-based
Outline: (§1)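 HepG2 cells were treated at three concentrations (1.25, 2.5 and 5.0), with SAHA as the reference. Acetylated histone H3 and H4 were detected by immunoblotting. Ac-H3 and Ac-H4 band intensities were quantified by densitometric scanning and normalised to β-actin, n = 3.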

Histone deacetylase 1 [5] = molecular target: T1, Histone deacetylase 1; assay: Inhibition of HDAC1 in human HepG2 cells assessed as increase in acetylated histone H4 levels by Western blot analysis; format: cell-based; outline: as §1
HepG2 [6] = assay: Induction of apoptosis in human HepG2 cells after 48 hrs by annexin V-FITC/propidium iodide staining based assay; format: functional, cell-based
HepG2 [7] = assay: Induction of apoptosis in human HepG2 cells assessed as early apoptotic cells at 1.25 uM after 48 hrs by annexin V-FITC/propidium iodide staining based assay (reference value: 3.2 %); format: functional
HepG2 [8] = assay: Induction of apoptosis in human HepG2 cells assessed as late apoptotic cells at 1.25 uM after 48 hrs by annexin V-FITC/propidium iodide staining based assay (reference value: 1.8 %); format: functional
HepG2 [9] = assay: Induction of apoptosis in human HepG2 cells assessed as early apoptotic cells at 2.5 uM after 48 hrs by annexin V-FITC/propidium iodide staining based assay (reference value: 3.2 %); format: functional
HepG2 [10] = assay: Induction of apoptosis in human HepG2 cells assessed as late apoptotic cells at 2.5 uM after 48 hrs by annexin V-FITC/propidium iodide staining based assay (reference value: 1.8 %); format: functional
HepG2 [11] = assay: Induction of apoptosis in human HepG2 cells assessed as early apoptotic cells at 5 uM after 48 hrs by annexin V-FITC/propidium iodide staining based assay (reference value: 3.2 %); format: functional
HepG2 [12] = assay: Induction of apoptosis in human HepG2 cells assessed as late apoptotic cells at 5 uM after 48 hrs by annexin V-FITC/propidium iodide staining based assay (reference value: 1.8 %); format: functional
HepG2 [13] = assay: Potency index, ratio of SAHA IC50 to test compound IC50 for antiproliferative activity against human HepG2 cells; format: functional

T1 sequence (Q13547 whole entry): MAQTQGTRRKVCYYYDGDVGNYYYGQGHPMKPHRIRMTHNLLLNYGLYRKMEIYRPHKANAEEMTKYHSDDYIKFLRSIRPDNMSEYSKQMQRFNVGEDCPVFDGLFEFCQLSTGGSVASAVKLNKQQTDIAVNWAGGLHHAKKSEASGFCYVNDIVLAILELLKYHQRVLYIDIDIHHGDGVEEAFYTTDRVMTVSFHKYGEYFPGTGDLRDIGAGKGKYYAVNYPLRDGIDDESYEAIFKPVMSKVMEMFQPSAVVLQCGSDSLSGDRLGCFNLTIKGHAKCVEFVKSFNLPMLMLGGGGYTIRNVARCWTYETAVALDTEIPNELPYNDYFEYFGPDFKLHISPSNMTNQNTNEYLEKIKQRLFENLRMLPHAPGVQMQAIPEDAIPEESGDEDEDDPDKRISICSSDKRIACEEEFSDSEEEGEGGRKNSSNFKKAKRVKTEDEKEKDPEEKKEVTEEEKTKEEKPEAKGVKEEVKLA

SMILES	pIC50 (Histone deacetylase 1 [1])	Ratio IC50 (Histone deacetylase 1 [2])	pIC50 (HCCLM3)	pIC50 (HepG2 [3])	inhibition (Histone deacetylase 1 [4])	inhibition (Histone deacetylase 1 [5])	Activity (HepG2 [6])	Activity (HepG2 [7]) [%]	Activity (HepG2 [8]) [%]	Activity (HepG2 [9]) [%]	Activity (HepG2 [10]) [%]	Activity (HepG2 [11]) [%]	Activity (HepG2 [12]) [%]	Ratio IC50 (HepG2 [13])
COc1ccc(N(Cc2noc(-c3ccccc3)n2)C(=O)CCCCCC(=O)NO)cc1	8.09	2	5.28	5.97	Dose-dependent effect	Dose-dependent effect	Dose-dependent effect	40.7	10.1	42.7	11.3	50.2	11.5	2 - 4
COc1ccc(N(Cc2noc(-c3cccc(F)c3)n2)C(=O)CCCCCC(=O)NO)cc1	7.98	–	5.18	5.99	Dose-dependent effect	Dose-dependent effect	Dose-dependent effect	44.6	11.1	44	14	50.8	10	2 - 4
O=C(CCCCCCC(=O)Nc1ccccc1)NO [VORINOSTAT]	–	–	–	–	–	–	–	29.7	9.3	33.5	10.7	40.4	10.7	–
COc1ccc(N(Cc2noc(-c3cccc(C)c3)n2)C(=O)CCCCCC(=O)NO)cc1	7.92	–	5.17	5.77	–	–	–	–	–	–	–	–	–	2 - 4
